Compounds with a hit are over-represented: about 3.6% of the library has one in this group of screens.
HCV NS3 hel inh: inhibitors of HCV NS3 helicase, primary screen, biochemical, Cy5 molecular beacon fluorescence; NS3 helicase DNA unwinding; inhibition, % at 10.9 µM; AID 1800, 2009; 290,000 tested, 0.56% active; Hepatitis C virus NS3 helicase;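 active means inhibition above the mean of all tested compounds plus 3 SD, set per campaign, cut at about 35% in these data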;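 further: 0% = DMSO wells and 100% = thioflavine S control wells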
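Material: hepatitis C virus NS3 helicase domain fragment enzyme; measured by: Cy5 fluorescence, 0 and 60 min reads; control set: DMSO and thioflavine S; incubation: 60 min unwinding reaction at 25 °C after ATP addition; read-out basis: % inhibition from 60/0 min fluorescence ratio, DMSO 0%, thioflavine S 100%; repeats: singlicate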
FID counter: compounds displacing fluorescent DNA intercalator, primary screen, artefact control for HCV NS3 helicase inhibitor project, biochemical, FID fluorescence; DNA fluorescent intercalator displacement; inhibition, % at 7.9 µM; 290,000 tested, 0.17% active; in the data active means inhibition above about 37%;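 further: 0% = vehicle and 100% = reference compound; higher means more ethidium bromide displaced from hairpin DNA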
FGF22 binding: binders of human FGF22 protein, primary screen, FGF22 synaptogenesis inhibitor project, biophysical, thermal shift, single point; Fibroblast growth factor 22 (Homo sapiens), Q9HCT0; recombinant FGF22 thermal shift, SYPRO orange fluorescence; percent of sucrose octasulfate shift, DMSO zero; activity (Tm shift, normalised), % at 9.99 µM; 340,000 tested, 1.5% active; AID 651658, 2012;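 active means mean Tm shift, scaled 0 neutral to 100 positive control, at about 1.3% or above, every replicate too, limit read from the data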
Target sequence (Q9HCT0 whole entry, looked up): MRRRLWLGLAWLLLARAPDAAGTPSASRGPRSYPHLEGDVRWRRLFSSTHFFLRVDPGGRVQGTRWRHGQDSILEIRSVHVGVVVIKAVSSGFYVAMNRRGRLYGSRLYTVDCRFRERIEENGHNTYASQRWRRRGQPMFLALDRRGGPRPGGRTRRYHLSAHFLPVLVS
EBNA-1 inhibitor: EBNA-1 DNA-binding inhibitors, primary screen, biochemical, fluorescence polarization | inhibition, % at 14.8 µM | 300,000 tested, 0.34% active; in the data active means inhibition above about 28%
NR3A LBD binder: binders of NR3A ligand-binding domain, primary screen, biophysical, differential scanning fluorimetry, uHTS; Glutamate receptor ionotropic, NMDA 3A (GRIN3A) ligand-binding domain; NR3A LBD differential scanning fluorimetry, Tm shift; 0% = protein alone, 100% = glycine-bound protein; Tm shift relative to glycine control, % at 25 µM; 340,000 tested, 2.5% active; AID 1259313, 2017;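 active means melting temperature shift of at least 10% of the positive control shift, at one fixed dose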
ZTA counter: counter-screen for EBNA-1 inhibitors: inhibitors of Epstein-Barr virus ZTA. ZTA-DNA binding, fluorescence polarization. inhibition, % at 11 µM. P03206. AID 2234. 320,000 tested, 0.15% active; in the data active means inhibition above about 33%
Target sequence (P03206 whole entry, looked up): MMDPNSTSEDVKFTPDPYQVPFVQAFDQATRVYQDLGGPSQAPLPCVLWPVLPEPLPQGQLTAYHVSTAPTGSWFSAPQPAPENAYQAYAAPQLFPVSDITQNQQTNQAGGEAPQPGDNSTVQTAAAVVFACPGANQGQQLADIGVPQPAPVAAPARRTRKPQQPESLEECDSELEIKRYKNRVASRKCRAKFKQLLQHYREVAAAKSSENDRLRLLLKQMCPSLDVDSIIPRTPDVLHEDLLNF
* = called active by the depositor; . = no result shown.

SMILES	HCV NS3 hel inh	FID counter	FGF22 binding	EBNA-1 inhibitor	NR3A LBD binder	ZTA counter
CN(C)/C=C/C(=O)c1ccccc1	1.7	-2.0	0.5	-3.6	-2.2	0.4
C=C(C)CNC(=S)N=Nc1c(O)[nH]c2ccc([N+](=O)[O-])cc12	14.9	4.2	-0.1	-1.8	25.0*	-2.2
COC(=O)c1ccccc1C(=O)c1cccc2ccccc12	-7.1	-15.1	-0.4	-2.9	-2.3	-5.0
COc1ccc(CC(=O)N(Cc2ccccc2)c2cccc(C)c2)cc1OC	-5.7	-55.8	0.0	4.9	9.6	11.8
CC(C)(C)C(=O)Nc1ccc(C(=O)N/N=C/c2ccccc2OC(=O)c2ccc(Cl)cc2)cc1	0.8	-7.7	.	-4.0	21.4*	-11.2
CCCCCCCCOC(=O)c1c(CSC(=N)N)n(C)c2cc(Br)c(OC(C)=O)cc12	-67.8	-2.4	-0.3	1.7	39.8*	12.6
C[C@H](CO)N1C[C@H](C)[C@H](CN(C)C(=O)Nc2cc(F)ccc2F)Oc2ncc(-c3cccc(F)c3)cc2C1=O	.	.	-0.2	.	.	.
CC1=CC(=O)c2c(O)ccc(O)c2C1=O	26.1	5.6	.	42.2*	.	35.9*
CCNS(=O)(=O)c1cc(OC)ccc1OC	-0.3	37.9*	.	-6.9	4.0	2.5
O=C(COc1ccccc1)Nc1ccc2c(c1)Cc1cc(NC(=O)COc3ccccc3)ccc1-2	-1.5	0.7	.	-4.8	22.5*	-14.1
O=C(CSc1nc2cc(Cl)c(Cl)cc2[nH]1)c1ccc2c(c1)OCO2	-4.3	0.8	.	2.0	17.5*	-3.4
O=C(Nc1ccc2oc(=O)ccc2c1)c1ccc(-c2ccc(Cl)cc2)o1	3.6	-4.3	.	-2.0	27.1*	-5.0
Cc1ccc2cc(CCNC(=O)c3cc4ccccc4o3)c(=O)[nH]c2c1C	3.3	-11.1	-0.1	8.9	1.7	6.9
O=C(C[C@H]1CC[C@@H]2[C@H](COC[C@H](O)CN2C(=O)c2ccccc2)O1)N1CCc2ccccc2C1	.	.	0.3	.	.	.
CCOC(=O)C1(CCOc2ccccc2)CCN(C(=O)CCSC)CC1	-8.3	-36.1	0.0	-0.9	-2.2	36.8*
CO[C@@H]1CN(C)C(=O)c2ccc(NC(C)=O)cc2OC[C@@H](C)N(C(=O)c2cccnc2)C[C@H]1C	.	.	0.1	.	.	.
CCCOC(=O)c1ccc(-n2nnnc2SCC(=O)N2CCCCC2)cc1	-2.8	-18.5	.	0.2	-0.2	-22.2
COc1cc(C=C(C(C)=O)C(C)=O)ccc1O	-2.8	-1.9	.	-1.1	0.0	1.5
C[C@@H]1CN([C@@H](C)CO)C(=O)c2cc(NC(=O)Nc3cccc4ccccc34)ccc2O[C@@H]1CN(C)Cc1ccc(C(=O)O)cc1	.	.	0.0	.	.	.
CO[C@H]1CN(C)C(=O)c2cc(NC(C)=O)ccc2OC[C@@H](C)N(C(=O)c2ccc(F)cc2)C[C@@H]1C	.	.	0.8	.	.	.
Cc1cc(SCC(=O)Nc2ccc(O)cc2)n2nc(C)c(-c3ccccc3)c2n1	-15.2	-6.2	-0.1	10.8	7.3	1.1
COc1cc(N2C(=O)c3ccccc3C2=O)c(Cl)cc1C(=O)OCC(=O)N(C)C	-7.7	-11.6	43.1*	4.4	-0.5	6.6
NC1=NC(=Nc2cccc(S(N)(=O)=O)c2)c2ccccc21	-3.0	-4.5	0.1	9.9	-0.4	-1.0
Cc1noc(C)c1NC(=O)N(C)C[C@@H]1Oc2ccc(NC(=O)Nc3cccc4ccccc34)cc2CC(=O)N([C@H](C)CO)C[C@H]1C	.	.	-0.3	.	.	.
CC1CCCCC12NC(=O)N(CC(=O)Nc1ccccc1N1CCOCC1)C2=O (stereo not given)	9.3	-15.4	43.5*	-0.2	-0.5	5.6
SMILES	HCV NS3 hel inh	FID counter	FGF22 binding	EBNA-1 inhibitor	NR3A LBD binder	ZTA counter
CCOC(=O)c1sc(NC(=O)Nc2ccccc2Cl)cc1C	-4.0	5.2	.	1.5	28.0*	-1.2
O=C(Nc1cccs1)Nc1ccc(Br)cc1F	7.6	0.4	.	-5.0	21.3*	-1.1
c1ccc(N2CCN(c3nc(NCc4ccco4)c4ccccc4n3)CC2)cc1	-67.5	40.2*	.	3.4	-4.2	-1.5
O=C(CN1CCOCC1)Nc1ccc(-c2nc3ccccc3[nH]2)cc1	-2.8	3.8	.	3.9	-6.8	-1.6
C[C@@H]1CN([C@H](C)CO)C(=O)c2cc(-c3cccnc3)cnc2O[C@@H]1CN(C)C(=O)Cc1cccnc1	.	.	0.5	.	.	.
CC(C)C(C(=O)NCc1ccco1)N(CC1CCCO1)C(=O)CNS(=O)(=O)c1ccccc1 (stereo not given)	-1.7	-23.3	43.3*	1.0	-0.8	10.3
Cc1ccc(S(=O)(=O)N2CCCCC2)cc1NC(=O)CSc1nncn1-c1ccccc1	-2.6	-25.9	43.2*	-1.5	-1.8	-9.1
CC(C)NC(=O)Nc1ccc2c(c1)C(=O)N([C@@H](C)CO)C[C@@H](C)[C@@H](CN(C)Cc1ccc(-c3ccccc3)cc1)O2	.	.	-0.2	.	.	.
CC(C)NC(=O)C1CCN(C2CCN(C(=O)c3cc4c(s3)CCCCC4)CC2)CC1	0.2	5.0	0.1	-2.3	-4.5	-10.7
Cc1ccc(NC(=O)COc2ccc(/C=N/NC(=O)CSCc3ccccc3)cc2)cc1	-14.4	-19.8	.	10.8	18.2*	-17.6
COc1cc2ccccc2cc1C(=O)Nc1ccc2oc(=O)ccc2c1	5.7	-6.7	-0.4	-11.8	15.2*	19.0
Cc1ccc[n+](CC(=O)c2ccc(NC(=O)c3ccccc3)cc2)c1	1.9	4.8	43.9*	7.3	-1.9	-18.8
COc1ccc(NC(=O)c2cc3ccc4c5ccccc5[nH]c4c3cc2O)cc1	12.6	-0.7	0.1	3.2	229.5*	4.5
CCCCCn1c(NC(=O)c2ccco2)c(S(=O)(=O)c2ccc(C)cc2)c2nc3ccccc3nc21	26.5	-4.3	.	3.4	14.8*	13.4
O=C(Nc1ccc(S(=O)(=O)N2CCOCC2)cc1)c1ccc(Cl)s1	-5.1	3.4	0.2	3.1	35.2*	10.0
COc1cc(/C=C/C(=O)Nc2ccc(OC)c(S(=O)(=O)N3CCOCC3)c2)ccc1OC(F)F	.	.	1.6*	.	-9.8	.
CCN(CC)CCN1C(=O)c2ccccc2NC1c1ccc(C)cc1 (stereo not given)	-6.9	-9.1	.	7.5	14.2*	5.7
Cc1cc2nc(-c3ccc(SCC(=O)Nc4nccs4)nc3)[nH]c2cc1C	-4.3	2.6	.	.	-0.5	.

Screens (PubChem BioAssay)
